Experimental data: ChEMBL document CHEMBL1145465, “PhoU is a persistence switch involved in persister formation and tolerance to multiple antibiotics and stresses in Escherichia coli” (2007)
In brackets after ≈: the same amount, converted by molar mass. Activity calls are given as the source filed them. No cut-off for these calls is given here.

Key:
Escherichia coli [1] = assay: Antibacterial activity against Escherichia coli K12 mutant JHU313 at 2 ug/ml after 48 hrs by disc diffusion method; type: functional
How it was run: (§1)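 Kirby-Bauer disc assay: log-phase LB culture was spread on LB agar for confluent growth. 7-mm nitrocellulose discs were soaked in antibiotic at the listed concentration and placed on the agar. After 48 h at 37°C, the diameter of the inhibition zone was measured in mm.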

Escherichia coli [2] = assay: Antibacterial activity against Escherichia coli K12 mutant JHU313 at 0.5 ug/ml after 48 hrs by disc diffusion method; type: functional; how it was run: as §1
Escherichia coli [3] = assay: Antibacterial activity against Escherichia coli K12 mutant JHU313 containing plasmid PhoU at 2 ug/ml after 48 hrs by disc diffusion method; type: functional; how it was run: as §1
Escherichia coli [4] = test system: Escherichia coli
Escherichia coli [5] = assay: Antibacterial activity against Escherichia coli K12 mutant JHU313 containing plasmid vector at 0.5 ug/ml after 48 hrs by disc diffusion method; type: functional; how it was run: as §1
Escherichia coli [6] = assay: Antibacterial activity against Escherichia coli K12 mutant JHU313 after 16 hrs by serial dilution method; type: functional; conditions: K12, 16 h
How it was run: (§2)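 Twofold serial antibiotic dilutions in LB broth were seeded with 10⁶–10⁷ bacteria/ml from log-phase culture and incubated 16 h at 37°C. MIC was taken as the lowest concentration with no visible growth. MBC was taken as the concentration giving a 100-fold CFU drop from the inoculum.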

Escherichia coli [7] = test system: Escherichia coli; remark: listed apart in the source
Escherichia coli [8] = assay: Antibacterial activity against Escherichia coli K12 PhoU wild type W3110 at 0.5 ug/ml after 48 hrs by disc diffusion method; type: functional
How it was run: (§3)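 Kirby-Bauer disc assay. Log-phase LB culture (10⁸ bacteria) was spread for confluent growth on LB agar. 7 mm nitrocellulose discs soaked in antibiotic at the listed concentrations were laid on the agar. Inhibition zone diameter (mm) was measured after 48 h at 37°C.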

Escherichia coli [9] = assay: Antibacterial activity against Escherichia coli K12 PhoU wild type W3110 at 1 ug/ml after 48 hrs by disc diffusion method
Escherichia coli [10] = assay: Antibacterial activity against Escherichia coli K12 PhoU wild type W3110 at 2 ug/ml after 48 hrs by disc diffusion method; type: functional; how it was run: as §3
Escherichia coli [11] = assay: Antibacterial activity against Escherichia coli K12 mutant JHU313 containing plasmid PhoU after 16 hrs by serial dilution method; type: functional; conditions: K12, 16 h; how it was run: as §2
Escherichia coli [12] = assay: Antibacterial activity against Escherichia coli K12 mutant JHU313 containing plasmid vector after 16 hrs by serial dilution method; type: functional; conditions: K12, 16 h; how it was run: as §2
Escherichia coli [13] = assay: Antibacterial activity against Escherichia coli K12 mutant JHU313 containing plasmid PhoU at 0.5 ug/ml after 48 hrs by disc diffusion method; type: functional; how it was run: as §1
Escherichia coli [14] = assay: Antibacterial activity against Escherichia coli K12 PhoU wild type W3110 after 16 hrs by serial dilution method; type: functional; conditions: K12, 16 h
How it was run: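 Serial twofold antibiotic dilutions in LB broth; log-phase inoculum 10⁶ to 10⁷ bacteria/ml; 16 h at 37°C. MIC was the lowest concentration with no visible growth. MBC was the concentration giving a 100-fold CFU drop below the seeded inoculum.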

Escherichia coli [15] = assay: Antibacterial activity against Escherichia coli K12 mutant JHU313 containing plasmid vector at 2 ug/ml after 48 hrs by disc diffusion method; type: functional; how it was run: as §1
Escherichia coli [16] = test system: Escherichia coli; remark: listed apart in the source
Escherichia coli [17] = assay: Antibacterial activity against Escherichia coli K12 containing PhoU mutant assessed as bacterial killing log phase at 3 ug/ml after 6 days; type: functional
Escherichia coli [18] = assay: Antibacterial activity against Escherichia coli K12 PhoU wild type W3110 assessed as cell count in log phase at […] after 6 days; type: functional, organism-based
Escherichia coli [19] = assay: Antibacterial activity against Escherichia coli K12 containing PhoU mutant assessed as bacterial killing stationary phase at 2 mg/ml after 6 days
Escherichia coli [20] = assay: Antibacterial activity against Escherichia coli K12 PhoU wild type W3110 assessed as cell count in stationary phase at 2 mg/ml after 6 days
Escherichia coli [21] = assay: Antibacterial activity against Escherichia coli K12 mutant JHU313 at 12.5 ug/ml after 48 hrs by disc diffusion method; type: functional; how it was run: as §1
Escherichia coli [22] = assay: Antibacterial activity against Escherichia coli K12 mutant JHU313 containing plasmid PhoU at 25 ug/ml after 48 hrs by disc diffusion method; type: functional; how it was run: as §1
Escherichia coli [23] = assay: Antibacterial activity against Escherichia coli K12 mutant JHU313 containing plasmid PhoU at 12.5 ug/ml after 48 hrs by disc diffusion method; type: functional; how it was run: as §1
Escherichia coli [24] = assay: Antibacterial activity against Escherichia coli K12 PhoU wild type W3110 at 25 ug/ml after 48 hrs by disc diffusion method; type: functional
How it was run: (§4)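 Kirby-Bauer disc assay. Log-phase LB broth culture (10⁸ bacteria) was spread on LB agar for confluent growth. 7 mm nitrocellulose discs soaked in antibiotic solution at the listed concentration were placed on the agar. Inhibition zone diameter (mm) was measured after 48 h at 37°C.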

Escherichia coli [25] = assay: Antibacterial activity against Escherichia coli K12 mutant JHU313 containing plasmid vector at 25 ug/ml after 48 hrs by disc diffusion method; type: functional
How it was run: (§5)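 Kirby-Bauer paper-disc assay: log-phase E. coli (10⁸ bacteria) grown in LB broth, spread on LB agar for confluent growth; 7 mm nitrocellulose discs soaked with antibiotic solution at the listed concentration (μg/ml) placed on surface; incubated 37°C for 48 h; diameter of growth-inhibition zone measured in mm. Strain is the phoU transposon mutant transformed by electroporation with empty vector control.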

Escherichia coli [26] = assay: Antibacterial activity against Escherichia coli K12 mutant JHU313 containing plasmid vector at 50 ug/ml after 48 hrs by disc diffusion method; type: functional; how it was run: as §5
Escherichia coli [27] = assay: Antibacterial activity against Escherichia coli K12 mutant JHU313 containing plasmid PhoU at 50 ug/ml after 48 hrs by disc diffusion method; type: functional; how it was run: as §1
Escherichia coli [28] = assay: Antibacterial activity against Escherichia coli K12 mutant JHU313 containing plasmid vector at 12.5 ug/ml after 48 hrs by disc diffusion method; type: functional; how it was run: as §1
Escherichia coli [29] = assay: Antibacterial activity against Escherichia coli K12 PhoU wild type W3110 at 50 ug/ml after 48 hrs by disc diffusion method; type: functional; how it was run: as §4
Escherichia coli [30] = assay: Antibacterial activity against Escherichia coli K12 mutant JHU313 at 25 ug/ml after 48 hrs by disc diffusion method; type: functional; how it was run: as §1
Escherichia coli [31] = assay: Antibacterial activity against Escherichia coli K12 PhoU wild type W3110 at 12.5 ug/ml after 48 hrs by disc diffusion method; type: functional; how it was run: as §4
Escherichia coli [32] = assay: Antibacterial activity against Escherichia coli K12 mutant JHU313 at 50 ug/ml after 48 hrs by disc diffusion method; type: functional; how it was run: as §1

In the case of `COc1cc(Cc2cnc(N)nc2N)cc(OC)c1OC` [TRIMETHOPRIM], the inhibition zone (IZ) (Escherichia coli [1]) is reported as 42 mm, the inhibition zone (IZ) (Escherichia coli [2]) is reported as 31 mm and the inhibition zone (IZ) (Escherichia coli [3]) is reported as 36 mm. It also gave an IZ (Escherichia coli [4]) of 40 mm, an inhibition zone (IZ) (Escherichia coli [5]) of 36 mm and an MBC (Escherichia coli [6]) of 1 µg/mL (≈ 3.44 µM). It also gave an MIC (Escherichia coli [6]) of 0.25 µg/mL (≈ 0.861 µM), an IZ (Escherichia coli [7]) of 33 mm and an inhibition zone (IZ) (Escherichia coli [8]) of 24 mm. For the same molecule, the IZ (Escherichia coli [9]) was 26 mm, the inhibition zone (IZ) (Escherichia coli [10]) was 30 mm and the MBC (Escherichia coli [11]) was 4 µg/mL (≈ 13.8 µM). For the same molecule, the MIC (Escherichia coli [11]) was 2 µg/mL (≈ 6.89 µM), the MBC (Escherichia coli [12]) was 1 µg/mL (≈ 3.44 µM) and the MIC (Escherichia coli [12]) was 0.5 µg/mL (≈ 1.72 µM). For the same molecule, the inhibition zone (IZ) (Escherichia coli [13]) was 32 mm, the MBC (Escherichia coli [14]) was 8 µg/mL (≈ 27.6 µM) and the MIC (Escherichia coli [14]) was 2 µg/mL (≈ 6.89 µM). The inhibition zone (IZ) (Escherichia coli [15]) was 44 mm and the IZ (Escherichia coli [16]) was 38 mm.

In the case of `NC(=O)c1cnccn1` [PYRAZINAMIDE], the CFU (Escherichia coli [17]) is reported as 1 10^6/ml, the Activity (Escherichia coli [18]) is reported as “Active” and the Activity (Escherichia coli [19]) is reported as “Active”. For the same molecule, the CFU (Escherichia coli [20]) was 6.7 10^6/ml.

Molecule `CN(C)[C@@H]1C(O)=C(C(N)=O)C(=O)[C@@]2(O)C(O)=C3C(=O)c4c(O)cccc4[C@@](C)(O)[C@H]3C[C@@H]12` [TETRACYCLINE] has an inhibition zone (IZ) (Escherichia coli [21]) of 26 mm, an inhibition zone (IZ) (Escherichia coli [22]) of 32 mm and an inhibition zone (IZ) (Escherichia coli [23]) of 30 mm. The inhibition zone (IZ) (Escherichia coli [24]) was 23 mm, the inhibition zone (IZ) (Escherichia coli [25]) was 34 mm and the inhibition zone (IZ) (Escherichia coli [26]) was 34 mm. It also gave an inhibition zone (IZ) (Escherichia coli [27]) of 32 mm, an inhibition zone (IZ) (Escherichia coli [28]) of 34 mm and an inhibition zone (IZ) (Escherichia coli [29]) of 23 mm. The inhibition zone (IZ) (Escherichia coli [30]) was 32 mm, the inhibition zone (IZ) (Escherichia coli [31]) was 22 mm and the inhibition zone (IZ) (Escherichia coli [32]) was 32 mm.
